Source: PubChem BioAssay (several laboratories)
The list is not random: actives were taken first. Their share in the collection is about 2.1%.
KLF5 inh: suppresses KLF5 promoter-driven expression | 0.23% of 290,000 active | inhibition, % at 5 µM | AID 1700 | DLD-1 KLF5 promoter-luciferase reporter, luminescence;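 active = inhibition above a per-plate limit of that plate's mean compound inhibition plus 3 SD, cut at about 60% in these data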;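 also: 0% = DMSO wells and 100% = LY294002 at 200 µM; higher means less KLF5 promoter-driven luciferase light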
bCat nuc transl: modulators of beta-catenin nuclear translocation | nuclear translocation activity, % at 5 µM | AID 1665 | HeLa beta-catenin nuclear translocation, immunofluorescence imaging | 0.3% of 190,000 active;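 active = nuclear translocation activity above 50% at 5 µM, with a well cell count of 50 or more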;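 also: per-cell ratio of nuclear to cytoplasmic median beta-catenin stain intensity; plate controls were DMSO negative control for no effect and GSK-3 inhibitor IX positive control for full effect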
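Read-out: Nuclear/cytoplasmic beta-catenin signal ratio, % activation | Assay system: Human HeLa cell line | Times: 24 h compound exposure at 37°C, 5% CO2 | Signal: Fluorescence imaging of beta-catenin antibody stain plus DAPI | Dosing: 5 µM primary, 0.02–20 µM confirmation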
MT stabilizer: stabilizes microtubules in HeLa cells | HeLa tubulin immunostaining HCS, 24 h; share of cells brighter than vehicle mean+2SD | % tubulin-high responders, % at 10 µM | 0.83% of 200,000 active;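 active = plate Z-score above 3 for both tubulin-high and condensed-nucleus cell shares, with cell loss under 80%, at 10 µM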;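 also: anti alpha tubulin signal scored within the nucleus-defined area of each cell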
Ba/F3 V617F tox: reduce viability of Ba/F3 cells dependent on JAK2V617F. 1.1% of 220,000 active. AID 1446. Ba/F3 EpoR-JAK2V617F viability, ATP luminescence. inhibition, % at 5.6 µM;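 active = inhibition above the campaign mean plus 3 SD over all tested compounds, cut at about 24% in these data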;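 also: cytokine-independent growth of Ba/F3 cells driven by EpoR plus mutant JAK2; 0% = DMSO-treated cells and 100% = JAK inhibitor I control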
IEC-6 tox: counter-screen for KLF5 inhibitors: cytotoxicity in IEC-6 cells; IEC-6 cytotoxicity, luminescence viability; inhibition, % at 5 µM; 0.78% of 290,000 active; AID 1825; in the data active = inhibition above about 22%;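 also: 0% = plate median of test compound wells and 100% = cytotoxic reference compound wells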
BaF3 tox: parental Ba/F3 viability inhibition as JAK2V617F counter-screen; CellTiter-Glo ATP luminescence; inhibition, % at 5.6 µM; 1.1% of 220,000 active;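 active = inhibition above a per-campaign cutoff, the mean inhibition of all tested compounds plus 3 SD, cut at about 27% in these data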;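 also: 0% = DMSO wells and 100% = JAK Inhibitor I control wells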
Starred values were filed as active, the others as inactive; · = no result shown.

SMILES	KLF5 inh	bCat nuc transl	MT stabilizer	Ba/F3 V617F tox	IEC-6 tox	BaF3 tox
Cc1cccc(N2CCN(C(=O)CSc3nc4ccccc4nc3N3CC(C)OC(C)C3)CC2)c1C (centres undefined)	-1	·	·	·	-4	·
CCOC(=O)N1CCN(C(=O)CN(c2ccc(OCC)cc2)S(C)(=O)=O)CC1	-5	-1	2	-3	2	2
CN(C)CCCN(Cc1ccccc1)C(=S)Nc1cccc(C(F)(F)F)c1	-5	-2	6	-1	2	10
Cc1cc(C)cc(NC(=S)N2CCC(NC(=O)c3ccc(F)cc3)CC2)c1	-20	·	·	·	1	·
COc1ccc(NC(=O)/C(C#N)=C\C=C\c2ccco2)cc1	19	9	19*	4	4	4
Cc1ccc(NC2=C/C(=N\S(=O)(=O)c3cccs3)c3ccccc3C2=O)c(C)c1	-81	-1	28	56*	8	33*
Oc1cccc(C2c3[nH]c4ccccc4c3CCN2Cc2ccc3c(c2)CCO3)c1 (centres undefined)	-27	10	8.2*	0	14	3
COCCNC(=O)Cn1nc(Cc2ccncc2)c2ccccc2c1=O	-24	·	·	·	2	·
N=C(N)N=Nc1c(O)[nH]c2ccc(Br)cc12	19	-4	3	6	4	5
COc1cccc(/C=N/Nc2ncnc3c2ncn3Cc2ccccc2)c1O	12	1	2	71*	0	59*
OCC1OC(n2nc3ccccc3n2)C(O)C(O)C1O (centres undefined)	-12	-3	3	-1	-12	28*
Cc1ccc(Nc2cc(=O)oc3ccccc23)c(C)c1	2	1	27*	1	8	9
O=C(CCN1C(=O)c2ccccc2S1(=O)=O)Nc1ccccc1	-11	-6	5	48*	-2	62*
Nc1cc[n+](CC(=O)c2ccc3c(c2)OCCO3)cc1	-30	·	5	90*	-4	71*
Cn1nc(CC(=O)Nc2ccc(N3CCN(C(=O)OC(C)(C)C)CC3)cc2)c2ccccc2c1=O	11	1	15	50*	11	60*
Cc1ccc(C(=O)C[n+]2cccc3cc(C)ccc32)cc1	-11	0	2	5	2	70*
Cc1ccc(O)c(-c2cc(-c3cccc(Br)c3)n[nH]2)c1	-36	0	18*	-4	-9	5
CC1CCC(C(C)C)C(OCC[N+](C)(C)C)C1 (centres undefined)	3	-1	5	37*	4	42*
COC(=O)N=Nc1c(O)[nH]c2ccc(Br)cc12	-39	-2	·	0	-4	-10
COc1cc(/C=N/Nc2nc(N3CCCC3)nc(N3CCCC3)n2)ccc1O	-8	2	1	0	3	2
COc1ccc(-c2csc(NC(C)=O)n2)cc1OC	-44	-3	2	-1	-4	5
N#CC(Sc1ccccn1)c1ccc(Cl)cc1 (centres undefined)	-18	0	1	26*	2	53*
CC1=CC(C)(C)Nc2ccc(OC(=O)CN3C(=O)CCC3=O)cc21	-10	-3	6	4	4	4
O=C(CSCc1cc(=O)n2ccsc2n1)Nc1ccccc1	-25	·	·	·	1	·
Cc1ccccc1OCCC(=O)OCC(=O)Nc1cc(S(=O)(=O)N2CCOCC2)ccc1Cl	-22	-1	2	-2	1	4
SMILES	KLF5 inh	bCat nuc transl	MT stabilizer	Ba/F3 V617F tox	IEC-6 tox	BaF3 tox
COc1ccc(S(=O)(=O)Nc2ccccc2-c2nnn(CC(=O)Nc3ccccc3OC)n2)cc1	-29	0	14*	-2	-7	4
COc1cc(OC)cc(C(=O)Nc2cc(C)nn2-c2ccccc2)c1	1	·	·	·	-3	·
CCOC(=O)Cn1nnnc1C(CC)N(Cc1cccs1)Cc1cc2cc(C)ccc2[nH]c1=O (centres undefined)	9	-2	6	4	8	5
CC(C)c1nc(SCC(=O)Nc2cccc(C(F)(F)F)c2)c2c(=O)n(C)c(=O)n(C)c2n1	-8	-2	5	0	8	4
CC(=O)C1=NN(c2ccccc2)C(c2ccc3c(c2)OCO3)N1c1ccccc1 (centres undefined)	-43	-4	1	21	-1	46*
O=C(NC(=S)Nc1cccc(Cl)c1N1CCCCC1)c1cccs1	-5	0	26*	0	3	3
O=C1CSC(c2ccc(Cl)cc2)N1C1CCCCC1 (centres undefined)	-9	-3	2	2	3	40*
O=C(Nc1cnc2ccccc2c1)c1cccnc1	-174	-6	3	3	-4	1
Cc1nc(Cl)nc(N(C)c2ccccc2)c1[N+](=O)[O-]	-36	0	·	-2	-3	-2
COc1ccc(/C=C/CN2CCC(n3nccc3NC(=O)C3CC3)CC2)cc1	-31	·	·	·	1	·
O=C(CCCNC(=O)c1ccc(Cl)cc1)NCc1ccccc1Cl	-9	·	·	·	4	·
COc1ccc2[nH]c(C)c(CCN(Cc3cccs3)C(=S)Nc3cccc(F)c3)c2c1	-29	2	2	45*	-5	51*
O=C(N/N=C/c1ccc(N2CCOCC2)cc1)C1CC1	-17	8	4	6	14	6
CC(=O)N(Cc1cccnc1)Cc1cc2ccc(C)cc2[nH]c1=O	-14	-5	1	-3	2	95*
N#CC1=C(N)Oc2c(ccc3cccnc23)C1c1ccccc1 (centres undefined)	50	3	·	69*	3	39*
COc1cccc(C(=O)Nc2ccccc2OC(F)(F)F)c1	-3	5	4	5	7	4
CCn1c(=O)[nH]c2ccccc2c1=O	-13	-1	5	-3	-6	-3
Cc1ccc(S(=O)(=O)N2CCOCC2)cc1NC(=O)CSc1nc2ccccc2c(=O)n1Cc1ccccc1	-28	0	2	1	-1	4
O=C(/C=C/c1ccco1)NC(=S)Nc1nc(-c2ccc(Cl)cc2)cs1	-15	-2	12*	0	-6	3
CSc1nc(N)nc(C2CC2)n1	-2	-3	·	-4	-12	-2
CN1C(=O)C(O)(CC(=O)c2cccnc2)c2ccccc21 (centres undefined)	-17	0	2	5	8	5
CN(C)c1ccc(/C=C/C(=O)c2cccc(Br)c2)cc1	-24	0	14*	-2	7	2
Clc1ccc(C2=Nn3c(nnc3-c3n[nH]c4c3CCC4)SC2)cc1Cl	-16	-1	19*	5	7	4
COc1ccc(/C=C/C2=CCN(Cc3ccc(OC)cc3)CC2)cc1	5	·	2	16	-5	38*
C=CCN(c1ccccc1Cl)S(=O)(=O)c1cc(C(=O)N2CCCC2)ccc1Cl	13	1	·	-2	4	7
COc1ccc(-c2c[n+]3c(n2-c2ccccc2)CCCCC3)cc1	6	1	7	76*	17	64*
